ChEMBL document CHEMBL1141874, “Synthesis and biological evaluation of novel bisheterocycle-containing compounds as potential anti-influenza virus agents” (Bioorg Med Chem Lett, 2005)
In brackets after ≈: the same amount, converted by molar mass. Activity calls are given as the source filed them. The rule behind the calls is not given here.

Columns and labels:
Influenza A virus [1] = test: Cytotoxicity in MDCK cells infected with influenza A H3N2 virus; assay type: functional
In short: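 Confluent MDCK monolayers were infected with influenza A H3N2 (A3 China/15/90) for 2 h at 37 °C, then the inoculum was removed and a range of compound concentrations added. Cultures were read when the virus control reached 4+ CPE. The value is the concentration causing microscopically detectable toxicity in the virus-infected cultures.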

Influenza B virus = test: Inhibitory activity against influenza B virus; assay type: functional, organism-based
Influenza A virus [2] = test: Antiviral activity against influenza A H3N2 virus in MDCK cells; assay type: functional, organism-based
In short: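 Confluent MDCK monolayers were infected with influenza A H3N2 (A3 China/15/90) for 2 h at 37 °C. The inoculum was removed and the cells were treated with a range of compound concentrations. CPE was scored once the virus control reached 4+. The concentration giving 50% reduction of virus-induced CPE was found by Reed–Muench interpolation.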

[3] = Influenza A virus, H3N2, MDCK, read-out: IC50

SMILES | CC50 (Influenza A virus [1]) | Activity (Influenza B virus) | IC50 (Influenza A virus [2]; [3]) [µg/mL] | IC50 (Influenza A virus [2]; mdck)
COC(=O)c1nc(-c2csc([C@@H](NC(=O)CC3=CCCCC3)C(C)C)n2)oc1C | 231 µg/mL (≈ 554 µM) | inactive |  | 
COC(=O)c1nc(-c2csc([C@@H](NC(=O)C3CCCCC3)C(C)C)n2)oc1C | 144 µg/mL (≈ 356 µM) | inactive | 43.6 (≈ 107 µM) | 
COC(=O)c1nc(-c2csc([C@@H](NC(=O)c3ccccc3OC)C(C)C)n2)oc1C | 333 µg/mL (≈ 776 µM) | inactive | 47.7 (≈ 111 µM) | 
COC(=O)c1coc([C@H](C)NC(=O)c2nc(-c3csc([C@@H](NC(=O)c4cccc(F)c4)C(C)C)n3)oc2C)n1 | 577 µg/mL (≈ 1040 µM) | inactive | 77 (≈ 139 µM) | 
Cc1oc2nc1C(=O)N[C@@H](C)c1nc(co1)C(=O)N[C@@H](CC(C)C)C(=O)N1CCC[C@H]1C(=O)N[C@@H](C(C)C)c1nc-2cs1 [LEUCAMIDE A] | inactive |  |  | Not Active
CCC(=O)N[C@H](c1nc(-c2nc(C(=O)N[C@@H](C)c3nc(C(=O)OC)co3)c(C)o2)cs1)C(C)C | 577 µg/mL (≈ 1180 µM) | inactive |  | 
C=CCCC(=O)N[C@H](c1nc(-c2nc(C(=O)OC)c(C)o2)cs1)C(C)C | 577 µg/mL (≈ 1530 µM) | inactive |  | 
NC(=O)c1ncn([C@@H]2O[C@H](CO)[C@@H](O)[C@H]2O)n1 [RIBAVIRIN] |  |  | 3.73 (≈ 15.3 µM) | 
COC(=O)c1coc([C@H](C)NC(=O)c2nc(-c3csc([C@@H](NC(=O)CC=C(C)C)C(C)C)n3)oc2C)n1 | 577 µg/mL (≈ 1090 µM) | inactive |  | 
COC(=O)c1nc(-c2csc([C@@H](NC(=O)C(C)(C)C)C(C)C)n2)oc1C | 577 µg/mL (≈ 1520 µM) | inactive |  | 
C/C=C(\C)C(=O)N[C@H](c1nc(-c2nc(C(=O)OC)c(C)o2)cs1)C(C)C | 231 µg/mL (≈ 612 µM) | inactive | 37 (≈ 98.1 µM) | 
Cc1oc(-c2csc([C@@H](NC(=O)CC3=CCCC3)C(C)C)n2)nc1C(=O)O | 481 µg/mL (≈ 1230 µM) | inactive | 29 (≈ 74.5 µM) | 
COc1ccccc1C(=O)N[C@H](c1nc(-c2nc(C(=O)O)c(C)o2)cs1)C(C)C | 333 µg/mL (≈ 802 µM) | inactive | 29 (≈ 69.8 µM) | 
COC(=O)c1nc(-c2csc([C@@H](N)C(C)C)n2)oc1C | 577 µg/mL (≈ 1950 µM) | inactive | 259 (≈ 876 µM) | 
COC(=O)c1nc(-c2csc([C@@H](NC(=O)CC3=CCCC3)C(C)C)n2)oc1C | 333 µg/mL (≈ 826 µM) | inactive |  | 
COC(=O)c1coc([C@H](C)NC(=O)c2nc(-c3csc([C@@H](NC(=O)CC4=CCCCC4)C(C)C)n3)oc2C)n1 | 577 µg/mL (≈ 1040 µM) | inactive | 44.5 (≈ 80 µM) | 
COC(=O)c1nc(-c2csc([C@@H](NC(=O)CC=C(C)C)C(C)C)n2)oc1C | > 1000 µg/mL | inactive | 192 (≈ 492 µM) | 
COC(=O)c1coc([C@H](C)NC(=O)c2nc(-c3csc([C@@H](NC(=O)C4CCCCC4)C(C)C)n3)oc2C)n1 | 144 µg/mL (≈ 266 µM) | inactive |  | 
COC(=O)c1nc(-c2csc([C@@H](NC(=O)c3cccc(F)c3)C(C)C)n2)oc1C | > 1000 µg/mL | inactive | > 86.2 | 
CCC(=O)N[C@H](c1nc(-c2nc(C(=O)OC)c(C)o2)cs1)C(C)C | 577 µg/mL (≈ 1640 µM) | inactive |  | 
COC(=O)c1nc(-c2csc([C@@H](NC(=O)CCC=C(C)C)C(C)C)n2)oc1C | 577 µg/mL (≈ 1420 µM) | inactive | 37 (≈ 91.3 µM) | 
COC(=O)c1nc(-c2csc([C@@H](NC(=O)C3CCC3)C(C)C)n2)oc1C | 500 µg/mL (≈ 1320 µM) | inactive |  | 
